Test results: ChEMBL document CHEMBL2311257, “Synthesis and antioxidant activity of thymol and carvacrol based Schiff bases” (Bioorg Med Chem Lett, 2013)
≈ marks a conversion by molar mass, not a printed value. Calls of active or inactive are those of the source. No cut-off for these calls is given here.

Legend:
Type in all cases: functional
[1] = tested on: Radical scavenging activity; test: Antioxidant activity assessed as DPPH radical scavenging activity in ethanol solution at 25 ug/mL
Procedure, shortened: (§1)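 Compound dissolved in ethanol, then ethanolic DPPH added. Incubated 30 min in the dark. DPPH decrease read as absorbance at 517 nm against an ethanol blank, with ascorbic acid as reference. % activity = [(A0 − Ai)/A0] × 100, where A0 is absorbance without compound and Ai with compound. IC50 taken from activity across concentrations.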

[2] = tested on: Radical scavenging activity; test: Antioxidant activity assessed as DPPH radical scavenging activity in ethanol solution at 10 ug/mL; procedure, shortened: as §1
[3] = tested on: Radical scavenging activity; test: Antioxidant activity assessed as DPPH radical scavenging activity in chloroform solution at 25 ug/mL
[4] = tested on: Radical scavenging activity; test: Antioxidant activity assessed as DPPH radical scavenging activity in chloroform solution at 10 ug/mL
[5] = tested on: Radical scavenging activity; test: Antioxidant activity assessed as DPPH radical scavenging activity in chloroform solution
[6] = tested on: Radical scavenging activity; test: Antioxidant activity assessed as DPPH radical scavenging activity in ethanol solution at 5 ug/mL; procedure, shortened: as §1
[7] = Antioxidant activity assessed as ABTS radical scavenging activity at 5 ug/mL
Procedure, shortened: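 ABTS radical cation solution diluted in ethanol to an absorbance of 0.7–0.9 at 734 nm, 30 °C. Equal volume added to ethanolic compound solution (5 µg/mL). Absorbance read after 1 min and converted to percent inhibition.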

[8] = tested on: Radical scavenging activity; test: Antioxidant activity assessed as DPPH radical scavenging activity in ethanol solution at 50 ug/mL; procedure, shortened: as §1
[9] = tested on: Radical scavenging activity; test: Antioxidant activity assessed as DPPH radical scavenging activity in chloroform solution at 50 ug/mL
[10] = tested on: Radical scavenging activity; test: Antioxidant activity assessed as DPPH radical scavenging activity in chloroform solution at 5 ug/mL
[11] = tested on: Radical scavenging activity; test: Antioxidant activity assessed as DPPH radical scavenging activity in ethanol solution at 100 ug/mL; procedure, shortened: as §1
[12] = tested on: Radical scavenging activity; test: Antioxidant activity assessed as DPPH radical scavenging activity in ethanol solution; procedure, shortened: as §1
[13] = tested on: Radical scavenging activity; test: Antioxidant activity assessed as DPPH radical scavenging activity in chloroform solution at 100 ug/mL

SMILES | Activity [1] [%] | Activity [2] [%] | Activity [3] [%] | Activity [4] [%] | IC50 [5] [µg/mL] | Activity [6] [%] | Activity [7] | Activity [8] [%] | Activity [9] [%] | Activity [10] [%] | Activity [11] [%] | IC50 [12] [µg/mL] | Activity [13] [%]
Cc1cc(/N=C/c2cc(Br)c(O)c(Br)c2)c(C(C)C)cc1O | 74.6 | 47.6 | 69 | 45.4 | 12.6 (≈ 29.5 µM) | 33.3 | Active | 88.2 | 85.8 | 31.7 | 95.2 | 7.85 (≈ 18.4 µM) | 91.3
COc1ccc(/C=N/c2cc(C(C)C)c(O)cc2C)cc1OC | 73.4 | 43.3 | 72 | 41.9 | 19.12 (≈ 61 µM) | 19.7 | Active | 84.1 | 85.2 | 20.6 | 89.4 | 18.66 (≈ 59.5 µM) | 88.9
Cc1cc(O)c(C(C)(C)C)cc1/N=C/c1ccccc1O | 69.6 | 51 | 70 | 48.6 | 14.36 (≈ 50.7 µM) | 29 | Active | 86.4 | 85.7 | 24.9 | 90.7 | 10.54 (≈ 37.2 µM) | 90.9
